ChEMBL document CHEMBL1629670, “In vitro activities of retigeric acid B alone and in combination with azole antifungal agents against Candida albicans” (2009)
≈ marks a conversion by molar mass, not a printed value. Calls of active or inactive are those of the source. The rule behind the calls is not given here.

Experiments:
Candida albicans [1] = experiment: Antifungal activity against Candida albicans CA127 after 48 hrs by broth microdilution method; format: functional; details: CA127, 48 h
Method in brief: (§1)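 CLSI M27-A2 broth microdilution of clinical isolates in RPMI 1640 buffered to pH 7.0 with 0.165 M MOPS. Final inoculum 0.5 x 10^3 to 2.5 x 10^3 cells/ml, incubated 35°C for 48 h. Growth read as OD490 with background subtracted. MIC taken as the lowest drug concentration giving 80% growth reduction versus drug-free control. Run in triplicate.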

Candida albicans [2] = experiment: Antifungal activity against Candida albicans CA137 after 48 hrs by broth microdilution method; format: functional; details: CA137, 48 h; method in brief: as §1
Candida albicans [3] = experiment: Antifungal activity against Candida albicans CA138 after 48 hrs by broth microdilution method; format: functional; details: CA138, 48 h; method in brief: as §1
Candida albicans [4] = experiment: Antifungal activity against Candida albicans CA4 after 48 hrs by broth microdilution method; format: functional; details: CA4, 48 h; method in brief: as §1
Candida albicans [5] = experiment: Antifungal activity against Candida albicans CA135 after 48 hrs by broth microdilution method; format: functional; details: CA135, 48 h; method in brief: as §1
Candida albicans [6] = experiment: Antifungal activity against Candida albicans CA132 after 48 hrs by broth microdilution method; format: functional; details: CA132, 48 h; method in brief: as §1
Candida albicans [7] = experiment: Antifungal activity against Candida albicans CA3 after 48 hrs by broth microdilution method; format: functional; details: CA3, 48 h; method in brief: as §1
Candida albicans [8] = experiment: Antifungal activity against Candida albicans CA1 after 48 hrs by broth microdilution method; format: functional; details: CA1, 48 h; method in brief: as §1
Candida albicans [9] = experiment: Antifungal activity against Candida albicans CA10 after 48 hrs by broth microdilution method; format: functional; details: CA10, 48 h; method in brief: as §1
Candida albicans [10] = experiment: Antifungal activity against Candida albicans CA2 after 48 hrs by broth microdilution method; format: functional; details: CA2, 48 h; method in brief: as §1
Candida albicans [11] = experiment: Antifungal activity against Candida albicans CA1 after 48 hrs by broth microdilution method in presence of itraconazole; format: functional
Method in brief: (§2)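 Checkerboard broth microdilution (CLSI M27-A2) on clinical isolates in RPMI 1640 buffered to pH 7.0 with 0.165 M MOPS. Final inoculum was 0.5 x 10^3 to 2.5 x 10^3 CFU/ml. RAB was tested at 0.25–16 µg/ml against FLC at 0.008–8 µg/ml, or against KCZ or ITR at 0.001–1 µg/ml. Plates ran 48 h at 35°C, read by background-subtracted OD490. MIC was taken at 80% growth reduction versus drug-free control. Run in triplicate.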

Candida albicans [12] = experiment: Antifungal activity against Candida albicans CA10 assessed as cell viability after 2 hrs by XTT reduction assay in presence of ketoconazole; format: functional, organism-based
Method in brief: (§3)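 Viability was read on CA10 time-kill cultures grown in RPMI 1640 from 10^5 CFU/ml. Treatments were RAB 8 µg/ml plus FLC 8 µg/ml, ITR 8 µg/ml or KCZ 2 µg/ml, with DMSO <1%. At each sampling time a 100-µl aliquot got XTT-menadione (final 0.25 mg/ml and 5 µM) and was held in the dark up to 2 h at 35°C. Formazan was read at 490 nm; triplicate means.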

Candida albicans [13] = experiment: Antifungal activity against Candida albicans CA132 after 48 hrs by broth microdilution method in presence of itraconazole; format: functional; method in brief: as §2
Candida albicans [14] = experiment: Antifungal activity against Candida albicans CA10 after 48 hrs by broth microdilution method in presence of itraconazole; format: functional; method in brief: as §2
Candida albicans [15] = experiment: Antifungal activity against Candida albicans CA2 after 48 hrs by broth microdilution method in presence of itraconazole; format: functional; method in brief: as §2
Candida albicans [16] = experiment: Antifungal activity against Candida albicans CA127 after 48 hrs by broth microdilution method in presence of ketoconazole; format: functional; method in brief: as §2
Candida albicans [17] = experiment: Antifungal activity against Candida albicans CA138 after 48 hrs by broth microdilution method in presence of ketoconazole; format: functional; method in brief: as §2
Candida albicans [18] = experiment: Antifungal activity against Candida albicans CA135 after 48 hrs by broth microdilution method in presence of fluconazole; format: functional; method in brief: as §2
Candida albicans [19] = experiment: Antifungal activity against Candida albicans CA137 after 48 hrs by broth microdilution method in presence of fluconazole; format: functional; method in brief: as §2
Candida albicans [20] = experiment: Antifungal activity against Candida albicans CA4 after 48 hrs by broth microdilution method in presence of itraconazole; format: functional; method in brief: as §2
Candida albicans [21] = experiment: Antifungal activity against Candida albicans CA10 after 48 hrs by broth microdilution method in presence of ketoconazole; format: functional; method in brief: as §2
Candida albicans [22] = experiment: Antifungal activity against Candida albicans CA2 after 48 hrs by broth microdilution method in presence of fluconazole; format: functional; method in brief: as §2
Candida albicans [23] = experiment: Antifungal activity against Candida albicans CA138 after 48 hrs by broth microdilution method in presence of itraconazole; format: functional; method in brief: as §2
Candida albicans [24] = experiment: Antifungal activity against Candida albicans CA132 after 48 hrs by broth microdilution method in presence of fluconazole; format: functional; method in brief: as §2
Candida albicans [25] = experiment: Antifungal activity against Candida albicans CA1 after 48 hrs by broth microdilution method in presence of ketoconazole; format: functional; method in brief: as §2
Candida albicans [26] = experiment: Antifungal activity against Candida albicans CA135 after 48 hrs by broth microdilution method in presence of ketoconazole; format: functional; method in brief: as §2
Candida albicans [27] = experiment: Antifungal activity against Candida albicans CA4 after 48 hrs by broth microdilution method in presence of ketoconazole; format: functional; method in brief: as §2
Candida albicans [28] = experiment: Antifungal activity against Candida albicans CA138 after 48 hrs by broth microdilution method in presence of fluconazole; format: functional; method in brief: as §2
Candida albicans [29] = experiment: Antifungal activity against Candida albicans CA10 assessed as cell viability after 2 hrs by XTT reduction assay in presence of itraconazole; format: functional, organism-based; method in brief: as §3
Candida albicans [30] = experiment: Antifungal activity against Candida albicans CA137 after 48 hrs by broth microdilution method in presence of ketoconazole; format: functional; method in brief: as §2
Candida albicans [31] = experiment: Antifungal activity against Candida albicans CA10 after 48 hrs by broth microdilution method in presence of fluconazole; format: functional; method in brief: as §2
Candida albicans [32] = experiment: Antifungal activity against Candida albicans CA1 after 48 hrs by broth microdilution method in presence of fluconazole; format: functional; method in brief: as §2
Candida albicans [33] = experiment: Antifungal activity against Candida albicans CA10 assessed as log reduction in fungal burden at 8 ug/ml after 48 hrs by time kill analysis in presence of ketoconazole; format: functional, organism-based
Method in brief: (§4)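 Time-kill on CA10 in RPMI 1640 starting at 10^5 CFU/ml. Treatments were RAB 8 µg/ml combined with FLC 8 µg/ml, ITR 8 µg/ml or KCZ 2 µg/ml; DMSO <1%; drug-free growth control. Samples were taken before treatment and at 6, 12, 24 and 48 h, then diluted, plated and counted after 48 h at 35°C.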

Candida albicans [34] = experiment: Antifungal activity against Candida albicans CA137 after 48 hrs by broth microdilution method in presence of itraconazole; format: functional; method in brief: as §2
Candida albicans [35] = experiment: Antifungal activity against Candida albicans CA3 after 48 hrs by broth microdilution method in presence of fluconazole; format: functional; method in brief: as §2
Candida albicans [36] = experiment: Antifungal activity against Candida albicans CA3 after 48 hrs by broth microdilution method in presence of ketoconazole; format: functional; method in brief: as §2
Candida albicans [37] = experiment: Antifungal activity against Candida albicans CA10 assessed as log reduction in fungal burden at 8 ug/ml after 48 hrs by time kill analysis in presence of fluconazole; format: functional, organism-based; method in brief: as §4
Candida albicans [38] = experiment: Antifungal activity against Candida albicans CA127 after 48 hrs by broth microdilution method in presence of itraconazole; format: functional; method in brief: as §2
Candida albicans [39] = experiment: Antifungal activity against Candida albicans CA4 after 48 hrs by broth microdilution method in presence of fluconazole; format: functional; method in brief: as §2
Candida albicans [40] = experiment: Antifungal activity against Candida albicans CA10 assessed as cell viability after 2 hrs by XTT reduction assay in presence of fluconazole; format: functional, organism-based; method in brief: as §3
Candida albicans [41] = experiment: Antifungal activity against Candida albicans CA132 after 48 hrs by broth microdilution method in presence of ketoconazole; format: functional; method in brief: as §2
Candida albicans [42] = experiment: Antifungal activity against Candida albicans CA2 after 48 hrs by broth microdilution method in presence of ketoconazole; format: functional; method in brief: as §2
Candida albicans [43] = experiment: Antifungal activity against Candida albicans CA10 assessed as log reduction in fungal burden at 8 ug/ml after 48 hrs by time kill analysis in presence of itraconazole; format: functional, organism-based; method in brief: as §4
Candida albicans [44] = experiment: Antifungal activity against Candida albicans CA127 after 48 hrs by broth microdilution method in presence of fluconazole; format: functional; method in brief: as §2
Candida albicans [45] = experiment: Antifungal activity against Candida albicans CA135 after 48 hrs by broth microdilution method in presence of itraconazole; format: functional; method in brief: as §2
Candida albicans [46] = experiment: Antifungal activity against Candida albicans CA3 after 48 hrs by broth microdilution method in presence of itraconazole; format: functional; method in brief: as §2

## CC(=O)N1CCN(c2ccc(OCC3COC(Cn4ccnc4)(c4ccc(Cl)cc4Cl)O3)cc2)CC1 (stereo unspecified) [KETOCONAZOLE]
Candida albicans [1]
  MIC: 0.031 µg/mL (≈ 0.0583 µM)
Candida albicans [2]
  MIC: 16 µg/mL (≈ 30.1 µM)
Candida albicans [3]
  MIC: 16 µg/mL (≈ 30.1 µM)
Candida albicans [4]
  MIC: 0.062 µg/mL (≈ 0.117 µM)
Candida albicans [5]
  MIC: 16 µg/mL (≈ 30.1 µM)
Candida albicans [6]
  MIC: 0.031 µg/mL (≈ 0.0583 µM)
Candida albicans [7]
  MIC: 0.062 µg/mL (≈ 0.117 µM)
Candida albicans [8]
  MIC: 0.031 µg/mL (≈ 0.0583 µM)
Candida albicans [9]
  MIC: 16 µg/mL (≈ 30.1 µM)
Candida albicans [10]
  MIC: 0.016 µg/mL (≈ 0.0301 µM)

## CC(C)[C@H]1CC[C@@H]2[C@]1(C)CC[C@]1(C)[C@H]3CC[C@@H]4[C@](C(=O)O)(C[C@@H](O)[C@H](O)[C@@]4(C)C(=O)O)C3=CC[C@@]21C [RETIGERIC ACID B]
Candida albicans [1]
  MIC: 16 µg/mL (≈ 31.8 µM)
Candida albicans [11]
  fractional inhibitory concentration index (FICI): 0.75
Candida albicans [12]
  Activity: Active
Candida albicans [13]
  fractional inhibitory concentration index (FICI): 0.75
Candida albicans [2]
  MIC: 16 µg/mL (≈ 31.8 µM)
Candida albicans [14]
  fractional inhibitory concentration index (FICI): 0.252
Candida albicans [3]
  MIC: 8 µg/mL (≈ 15.9 µM)
Candida albicans [4]
  MIC: 8 µg/mL (≈ 15.9 µM)
Candida albicans [15]
  fractional inhibitory concentration index (FICI): 0.375
Candida albicans [16]
  fractional inhibitory concentration index (FICI): 0.625
Candida albicans [17]
  fractional inhibitory concentration index (FICI): 0.254
Candida albicans [18]
  fractional inhibitory concentration index (FICI): 0.127
Candida albicans [5]
  MIC: 16 µg/mL (≈ 31.8 µM)
Candida albicans [19]
  fractional inhibitory concentration index (FICI): 0.252
Candida albicans [20]
  fractional inhibitory concentration index (FICI): 0.625
Candida albicans [6]
  MIC: 8 µg/mL (≈ 15.9 µM)
Candida albicans [21]
  fractional inhibitory concentration index (FICI): 0.254
Candida albicans [22]
  fractional inhibitory concentration index (FICI): 0.25
Candida albicans [23]
  fractional inhibitory concentration index (FICI): 0.254
Candida albicans [7]
  MIC: 16 µg/mL (≈ 31.8 µM)
Candida albicans [24]
  fractional inhibitory concentration index (FICI): 0.75
Candida albicans [25]
  fractional inhibitory concentration index (FICI): 0.375
Candida albicans [8]
  MIC: 8 µg/mL (≈ 15.9 µM)
Candida albicans [26]
  fractional inhibitory concentration index (FICI): 0.125
Candida albicans [27]
  fractional inhibitory concentration index (FICI): 0.75
Candida albicans [28]
  fractional inhibitory concentration index (FICI): 0.252
Candida albicans [29]
  Activity: Active
Candida albicans [9]
  MIC: 16 µg/mL (≈ 31.8 µM)
Candida albicans [30]
  fractional inhibitory concentration index (FICI): 0.25
Candida albicans [31]
  fractional inhibitory concentration index (FICI): 0.126
Candida albicans [32]
  fractional inhibitory concentration index (FICI): 0.5
Candida albicans [10]
  MIC: 16 µg/mL (≈ 31.8 µM)
Candida albicans [33]
  Activity: Active
Candida albicans [34]
  fractional inhibitory concentration index (FICI): 0.258
Candida albicans [35]
  fractional inhibitory concentration index (FICI): 0.5
Candida albicans [36]
  fractional inhibitory concentration index (FICI): 0.25
Candida albicans [37]
  Activity: Active
Candida albicans [38]
  fractional inhibitory concentration index (FICI): 0.375
Candida albicans [39]
  fractional inhibitory concentration index (FICI): 0.625
Candida albicans [40]
  Activity: Active
Candida albicans [41]
  fractional inhibitory concentration index (FICI): 0.625
Candida albicans [42]
  fractional inhibitory concentration index (FICI): 0.253
Candida albicans [43]
  Activity: Active
Candida albicans [44]
  fractional inhibitory concentration index (FICI): 0.5
Candida albicans [45]
  fractional inhibitory concentration index (FICI): 0.254
Candida albicans [46]
  fractional inhibitory concentration index (FICI): 0.375
